H9c2 protect: protects H9c2 cardiomyocytes from peroxide injury; protection from H2O2 cell death, % at 20 µM; 0.63% of 360,000 active; H2O2 injury protection, ATPLite, 2 h;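 active = compounds giving at least 50% protection of heart cells from peroxide-induced death in the single-dose screen, raw or plate-pattern-corrected value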;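 note: 0% = DMSO wells with peroxide and 100% = DMSO wells without peroxide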
PKA-R1A act: PKA-R1A complex activation. P00514+P68181. PKA-R1A dissociation, Cy5-IP20 fluorescence polarization; scaled: DMSO 0%, 113 µM cGMP 100%. activation, % at 11.4 µM. 0.083% of 340,000 active;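 active = percent activation above the mean of all tested compounds plus 3 SD, cut at about 19% in these data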;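 note: higher means more PKAc released from R1A so a rise in polarization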
TbMetRS inhib: Trypanosoma brucei MetRS inhibition; 0.4% of 360,000 active; AID 624268; inhibition, % at 11.9 µM; purified T. brucei MetRS, ATP depletion, Kinase-Glo luminescence;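 active = inhibition above a per-plate cutoff of the control wells' mean inhibition plus 3 SD, cut at about 5.5% in these data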;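 note: 0% = DMSO wells median and 100% = median of wells with control inhibitor compound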
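Assay system: T. brucei methionyl-tRNA synthetase, purified | Medium: HEPES buffer with MgCl2, KCl, DTT, spermine, BSA, pyrophosphatase | Compound: 11.9 µM single point | Incubation: 15 min enzyme-compound preincubation, 2 h reaction, 10 min detection, 25 °C | Measured by: Kinase-Glo luciferase luminescence reporting remaining unconsumed ATP | Measure: % inhibition normalized to control-well medians | Replication: Singlicate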
Rin1 Abl inh: blocks binding of human Rin1 to Abl. P00519+Q13671. inhibition, % at 7.35 µM. TR-FRET Rin1/Abl binding, biochemical. AID 588664. 0.4% of 360,000 active; in the data active = inhibition above about 5%, passing the limit was not always enough
PKA-R2B act: activators of human PKA-R2B complex | P22694+P31323 | PKA-R2B holoenzyme dissociation, Cy5-IP20 fluorescence polarization; R2B truncated from residue 108, S112A mutant; 0% DMSO only, 100% 113 µM cGMP | activation, % at 11.4 µM | 0.079% of 340,000 active;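 active = activation above a cutoff set at the mean over all compounds plus 3 SD, cut at about 18% in these data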;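 note: higher means more holoenzyme dissociation and a rise in polarization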
Target sequence (P31323 whole entry, looked up, other chains not shown, the tested form may be a part): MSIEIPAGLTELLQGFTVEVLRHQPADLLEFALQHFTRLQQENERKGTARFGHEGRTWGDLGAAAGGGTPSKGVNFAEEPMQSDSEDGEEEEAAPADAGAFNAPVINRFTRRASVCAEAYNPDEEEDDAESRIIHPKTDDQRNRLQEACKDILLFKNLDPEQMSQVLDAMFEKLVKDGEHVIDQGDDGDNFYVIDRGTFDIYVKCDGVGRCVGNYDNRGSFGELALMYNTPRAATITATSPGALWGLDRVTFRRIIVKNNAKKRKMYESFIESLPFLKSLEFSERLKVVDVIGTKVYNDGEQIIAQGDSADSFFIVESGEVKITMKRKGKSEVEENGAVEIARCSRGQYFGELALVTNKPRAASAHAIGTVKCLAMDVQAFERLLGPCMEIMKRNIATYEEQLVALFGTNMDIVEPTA
TbMetRS confirm: Trypanosoma brucei MetRS inhibition confirmed; shares compounds with TbMetRS inhib; T. brucei MetRS enzyme, luminescence (ATP depletion); inhibition, % at 11.9 µM; 93% of 1,400 active; in the data active = inhibition above about 7%
Jurkat cytotox: counter-screen for T. brucei MetRS inhibitors: Jurkat cell cytotoxicity | shares compounds with TbMetRS inhib | Jurkat cells viability, ATP luminescence | inhibition, % at 8.3 µM | 12% of 1,400 active | AID 624413; in the data active = inhibition above about 15%;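 note: 0% = vehicle and 100% = reference inhibitor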
Tb MetRS inh FP: inhibits T. brucei methionyl tRNA synthetase in orthogonal FP test | shares compounds with TbMetRS inhib | purified T. brucei MetRS, fluorescence polarization | inhibition, % at 11.9 µM | 44% of 1,400 active; in the data active = inhibition above about 17%;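 note: 0% = vehicle wells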
The depositor's hits bear a star; x = no result given. An excerpt weighted towards active compounds, which were near 1.5% of everything screened.

SMILES	H9c2 protect	PKA-R1A act	TbMetRS inhib	Rin1 Abl inh	PKA-R2B act	TbMetRS confirm	Jurkat cytotox	Tb MetRS inh FP
COc1nc(Nc2cccc(F)c2)nc(OC)n1	-2	-8	-1	3	6	x	x	x
CC(Oc1cccc(Cl)c1)C(=O)Nc1ccncc1 (stereo unspecified)	-11	0	-1	4	1	x	x	x
Cc1[nH]c2ccc(Br)cc2c(=O)c1CN1CCCCCC1	4	-7	60*	0	5	82*	4	52*
O=C(CSc1nc(-c2ccccc2)cc(=O)[nH]1)NCc1ccc2c(c1)OCO2	-2	10	-1	1	-1	x	x	x
O=C(O)CC1S/C(=N/N=C/c2ccc(-c3ccc(Cl)cc3[N+](=O)[O-])o2)NC1=O (stereo unspecified)	-7	-3	11*	5	-3	14*	-4	12
COc1cc(/C=N/Nc2nc3ccccc3[nH]2)ccc1O	3	-5	7.9*	-1	-6	15*	15	32*
Nc1cc(Oc2ccc(Cl)cc2Cl)nc(N)n1	-1	0	22*	-3	-9	31*	-1	24*
O=C(NCc1ccccc1)C(c1ccc(C(F)(F)F)cc1)N1CCN(CCN2CCOCC2)CC1 (stereo unspecified)	x	x	0	x	x	x	x	x
c1ccc2cc3[nH]c(CN4CCOCC4)nc3cc2c1	0	-1	6.6*	-4	3	13*	10	-1
CCN(CC(=O)NCc1cccs1)C(=O)c1ccc(S(=O)(=O)Nc2ccccc2Cl)cc1	2	-6	-1	-3	-2	x	x	x
CCCC(C(=O)O)n1c(O)c(C=C2N=c3ccccc3=N2)sc1=S (stereo unspecified)	4	-14	5.8*	-1	-14	33*	-6	10
COc1ccc(-c2ccc(C(=O)NCCc3ccccc3)c3occc23)c(C)c1	-16	x	0	-1	x	x	x	x
C=CC[C@@H](Cc1ccc(F)cc1)C(=O)OC[C@@H]1CCCN1C(=O)[C@@H](CC=C)CC(=O)NCCO	3	8	0	3	12	x	x	x
Cc1ccc(NC(=S)Nc2cccc(-c3n[nH]c(=S)o3)c2)cc1	-3	1	1	-2	-18	x	x	x
CCOc1ccc(S(=O)(=O)Nc2cccc(Cl)c2)cc1	-14	-7	0	0	6	x	x	x
Nc1nc2ccccc2n1CCOc1ccccc1Cl	-20	-4	67*	0	6	80*	8	44*
Cn1c(CN2CCCC(C(=O)c3ccc4c(c3)OCO4)C2)nc2ccccc21 (stereo unspecified)	-3	-9	6.4*	4	-2	12*	-1	1
COc1ccc(CS(=O)(=O)CC2(O)CCN(C(=O)c3cccc(C(F)(F)F)c3)CC2)cc1	2	0	-1	2	-11	x	x	x
CCc1ccccc1OCC(=O)Nc1cc(S(=O)(=O)N2CCOCC2)ccc1N1CCCCC1	-4	9	0	0	-5	x	x	x
Cc1cc(C)cc(C(O)c2ncc(-c3ccc4ccccc4c3)[nH]2)c1 (stereo unspecified)	-4	x	7.5*	-4	x	30*	7	17*
CC1(C)O[C@@H]2[C@H](O1)[C@@H](CO)O[C@H]2n1ccc(=O)[nH]c1=O	-6	-8	0	-1	-15	x	x	x
OCC1(Cc2ccccc2Cl)CCN(C/C=C/c2ccccc2)CC1	-7	-15	7.2*	-1	-6	19*	5	4
